Structures are written as SMILES.

Test [1] concerns the target T1, Alcohol dehydrogenase (Equus caballus, UniProt P00327+P00328). As to the kind of experiment: In vitro inhibitory activity against horse liver Alcohol dehydrogenase.
The target of test [2] is Glutamate dehydrogenase 1, mitochondrial (Bos taurus, UniProt P00366). As to the kind of experiment: In vitro inhibitory activity against bovine liver glutamate dehydrogenase (GDH).
The target in test [3] is T1, Alcohol dehydrogenase. As to the kind of experiment: Dissociation constant from Alcohol dehydrogenase. Format: protein assay.
In test [4] the target is T1, Alcohol dehydrogenase. As to the kind of experiment: In vitro inhibitory activity against horse liver Alcohol dehydrogenase (ADH).
For test [5], the target named is L-lactate dehydrogenase B chain (Sus scrofa, UniProt P00336). As to the kind of experiment: In vitro inhibitory activity against pig heart lactate dehydrogenase (LDH). Summed up:
(§1)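 Pig heart enzymes (cytoplasmic MDH or LDH, from ammonium sulfate suspension) assayed in 0.05 M Tris HCl pH 9.0, with NAD as substrate; rates from NADH appearance by A340 (ε 6.22 mM⁻¹cm⁻¹) or fluorescence calibrated against NADH standards. Run at least in duplicate; kinetic constants from Lineweaver-Burk plots by linear regression.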

In test [6] the target is T2, Malate dehydrogenase, cytoplasmic (Sus scrofa, UniProt P11708).
T2 sequence (P11708 whole entry): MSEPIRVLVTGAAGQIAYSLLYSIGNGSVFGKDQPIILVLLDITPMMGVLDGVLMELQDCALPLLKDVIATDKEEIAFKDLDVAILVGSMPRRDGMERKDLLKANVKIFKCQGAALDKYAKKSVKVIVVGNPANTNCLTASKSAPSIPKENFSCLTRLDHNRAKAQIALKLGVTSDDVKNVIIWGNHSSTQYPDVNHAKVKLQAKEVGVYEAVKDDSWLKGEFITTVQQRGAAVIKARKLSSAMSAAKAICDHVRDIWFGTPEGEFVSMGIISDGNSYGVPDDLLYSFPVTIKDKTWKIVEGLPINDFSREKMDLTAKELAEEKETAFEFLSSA
As to the kind of experiment: In vitro inhibitory activity against pig heart cytoplasmic malate dehydrogenase (MDH). The method in brief: as §1

Chain of Glutamate dehydrogenase 1, mitochondrial (P00366 whole entry): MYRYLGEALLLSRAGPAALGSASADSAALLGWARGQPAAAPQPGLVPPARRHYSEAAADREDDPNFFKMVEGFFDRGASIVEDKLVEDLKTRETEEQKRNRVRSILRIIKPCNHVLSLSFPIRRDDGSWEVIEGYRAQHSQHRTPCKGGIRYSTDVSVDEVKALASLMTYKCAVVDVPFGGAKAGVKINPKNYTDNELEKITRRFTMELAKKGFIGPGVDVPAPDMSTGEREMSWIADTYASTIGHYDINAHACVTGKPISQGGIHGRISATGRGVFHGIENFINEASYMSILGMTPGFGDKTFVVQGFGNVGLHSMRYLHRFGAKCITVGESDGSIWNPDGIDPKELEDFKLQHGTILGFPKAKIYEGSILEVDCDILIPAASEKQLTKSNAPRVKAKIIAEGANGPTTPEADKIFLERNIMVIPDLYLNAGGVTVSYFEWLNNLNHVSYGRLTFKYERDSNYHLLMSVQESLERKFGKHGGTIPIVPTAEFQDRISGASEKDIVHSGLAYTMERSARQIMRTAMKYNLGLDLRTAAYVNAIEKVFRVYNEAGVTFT
Chain of L-lactate dehydrogenase B chain (P00336 whole entry): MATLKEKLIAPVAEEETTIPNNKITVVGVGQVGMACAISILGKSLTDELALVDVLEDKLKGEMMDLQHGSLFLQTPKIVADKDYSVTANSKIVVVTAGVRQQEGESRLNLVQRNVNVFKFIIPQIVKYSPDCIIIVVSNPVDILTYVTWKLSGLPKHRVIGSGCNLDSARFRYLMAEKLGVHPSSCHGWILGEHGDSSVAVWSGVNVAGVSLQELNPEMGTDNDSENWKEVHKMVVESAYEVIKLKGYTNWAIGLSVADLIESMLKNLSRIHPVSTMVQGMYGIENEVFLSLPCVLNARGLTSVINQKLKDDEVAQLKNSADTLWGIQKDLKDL

The Ki is the equilibrium dissociation constant of an inhibitor or competing ligand from its target. With `NC(=O)c1ccc[n+]([C@@H]2O[C@H](COP(=O)([O-])O)[C@@H](O)[C@H]2O)c1` [BETANMN], the Ki on Alcohol dehydrogenase [1] was over 10 mM; in test [2] it was over 10000 µM.

In general, Kd refers to a measure of binding affinity in units of concentration. The molecule `NC(=O)c1csc([C@H]2O[C@@H](COP(=O)(O)OP(=O)(O)OC[C@H]3O[C@@H](n4cnc5c(N)ncnc54)[C@H](O)[C@@H]3O)[C@H](O)[C@@H]2O)n1` returned a Kd on Alcohol dehydrogenase [3] of 27 µM. The Ki on Alcohol dehydrogenase [4] was 26.5 µM; in test [2] it was 4.5 µM; in test [5], 25.2 µM; in test [6], 36.3 µM.

For `NC(=O)c1csc([C@@H]2O[C@H](CO)[C@@H](O)[C@H]2O)n1` [TIAZOFURIN], the results for the Ki (on Alcohol dehydrogenase [1]; in test [2]) were over 10 mM and over 10000 µM, respectively.

Regarding `NC(=O)c1csc([C@@H]2O[C@H](COP(=O)(O)O)[C@@H](O)[C@H]2O)n1`, the Ki on Alcohol dehydrogenase [1] stood at 0.105 mM; in test [2], 65.2 µM.

The values are drawn from ChEMBL document CHEMBL1124735, “Dehydrogenase binding by tiazofurin anabolites” (J Med Chem, 1990).
